Source: PubChem
Only a selection was taken, and hits are over-represented in it overall.
E coli WT inh: growth inhibitors of wild type E. coli, primary screen, strain BW25113 wild type, absorbance readout; E. coli BW25113 growth inhibition, OD600; inhibition, % at 10 µM; 20,000 compounds, 0.05% hits; AID 552, 2006; in the data active = inhibition above about 40%;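 also: bacteria exposed to compound for 20 hours at 37 °C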
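assay system = bacterial strain in a whole-cell growth screen | quantity = inoculum from a 1:1000 dilution of a 1.5 h subculture | buffer or medium = LB broth with 50 µg/mL kanamycin | compound dosing = one dose, 10 µM final | schedule = compound exposure of 20 h at 37 °C | technique = absorbance at 615 nm as a measure of bacterial growth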
Active calls of the source: *.

SMILES | E coli WT inh
COc1cccc(N2CC(C(=O)Nc3ccc(C(=O)OC(C)C)cc3)CC2=O)c1 (stereo unspecified) | -11.5
O=C(c1ccco1)N1CCN(S(=O)(=O)c2ccc(F)cc2)CC1 | 2.9
Cc1ccc(C)c(NC(=O)CNS(=O)(=O)c2ccccc2)c1 | -20.0
CN(C=O)CP(=O)(O)CCN1CCCC1=O | -1.5
O=S(=O)(NC1CC2CCC1C2)c1ccc(Br)s1 (stereo unspecified) | 8.0
CCn1cc(C(=O)O)c(=O)c2cnc(N3CCNCC3)nc21 | 44.9*
COc1cc2nc(N3CCNCC3)nc(N)c2cc1OC | -15.7
CCOC(=O)CCCOC(=O)c1ccc(S(=O)(=O)N(C)C)cc1 | -1.4
Cc1nnc(SC(=O)N2c3ccccc3Sc3ccccc32)s1 | 4.0
CC1CN(C(=O)c2cccs2)CCN1C(=O)c1cccs1 (stereo unspecified) | -11.9
COc1ccccc1CC1(C)NC(=O)N(CC(=O)Nc2cc(C)on2)C1=O (stereo unspecified) | 5.4
O=C1[C@@H]2C(c3ccccc3Cl)=NO[C@@H]2C(=O)N1Cc1ccccc1 | -4.6
COc1cccc(Nc2nc(=O)[nH]nc2C)c1 | -6.6
CCn1c(SCc2ccc(OC)cc2)nnc1-c1ccncc1 | -10.2
CCOC(=O)c1cnc(SC2CCc3ccccc3C2=O)nc1N (stereo unspecified) | -20.5
Cc1ccc(S(=O)(=O)n2nc(-c3ccco3)nc2SCc2ccccc2)cc1 | 3.4
CCOc1ccc(/C(O)=C2/C(=O)C(=O)N(CCCn3ccnc3)C2c2cccs2)cc1Cl (stereo unspecified) | -15.6
CCc1c(C)nc(/N=C(/NC(=O)c2ccccc2)Nc2ccccc2OC)[nH]c1=O | -14.8
COc1ccc(C2(CNC(=O)CCC(=O)O)CCCC2)cc1 | -11.4
CCc1c(C(=O)Nc2ccncc2)csc1C | 2.1
CCOC(=O)N1CCN(c2cc3[nH]c(=S)[nH]c3cc2F)CC1 | 9.7
O=C(O)CCCNS(=O)(=O)c1ccc(Br)s1 | -14.1
O=C(c1ccc(Br)o1)N(Cc1ccccc1)c1ccccn1 | 4.1
Cc1ccc(S(=O)(=O)NC(=O)c2cc(C)n(CCCn3ccnc3)c2C)cc1 | -4.4
COCCn1c(C)cc(C(=O)COC(=O)CCN2C(=O)c3ccccc3C2=O)c1C | 14.5
SMILES | E coli WT inh
O=C(Nc1nnc(-c2ccccc2Cl)o1)c1cccnc1 | -19.2
CCN1CCN(C(=O)Nc2cccc(C(F)(F)F)c2)CC1 | -11.2
COc1ccc(-c2noc(CSc3nc(N)c(-c4ccccc4)c(=O)[nH]3)n2)cc1 | -19.7
COC(=O)c1cc(OC)c(OC)cc1NC(=O)c1c(C)noc1C | -15.8
CCn1cc(C(=O)NCc2ccco2)c(=O)c2cc(F)c(N3CCN(C(=O)c4ccco4)CC3)cc21 | 9.9
O=C(CNCCC1=CCCCC1)Nc1ccccc1N1CCCCC1 | -0.2
COC(=O)COc1ccc(S(=O)(=O)NCc2cccnc2)cc1C | -12.3
CC1=C(C(=O)N2CCOCC2)C(c2ccccc2F)C2=C(CCCC2=O)N1 (stereo unspecified) | 4.8
C=CCn1c(Cc2csc(N)n2)nnc1SCc1ccc(C(=O)OC)cc1 | -16.9
COc1ccc(-n2c(/C=C(\C)O)nc(=O)c3c(C)cc(C)nc32)cc1 | -8.8
CCOc1ccc(C(C)(C)C)cc1S(=O)(=O)N1CCOCC1 | 6.7
C/C(=C\C(=O)Nc1nccs1)c1ccccc1 | 6.5
CN1CCN(S(=O)(=O)c2ccc(Sc3nnc(-c4cccs4)n3-c3ccccc3)nc2)CC1 | 6.3
CCC(Sc1ccccn1)C(=O)Nc1nnc(C)s1 (stereo unspecified) | -13.3
O=C(c1cn(-c2ccccc2)nc1-c1cccs1)N1CCN(c2ccccn2)CC1 | 0.7
CCC(C)(C(=O)NC1CCCC1)N(C(=O)c1cnccn1)c1c(C)n(C)n(-c2ccccc2)c1=O (stereo unspecified) | 5.5
CC1CN(S(=O)(=O)c2ccc(Cl)c(C(F)(F)F)c2)CC(C)O1 (stereo unspecified) | -8.2
CC1=C(C(=O)N2CCCCC2)C(c2cccs2)C2=C(CCCC2=O)N1 (stereo unspecified) | 4.3
CCN(CC)CCCN1C(=O)C(=O)/C(=C(/O)c2ccccc2)C1c1ccccn1 (stereo unspecified) | -3.9
COc1ccccc1CC(=O)Nc1ccc(O)cc1C(=O)O | -1.4
Cc1cn([C@H]2C=C[C@@H](CO)O2)c(=O)[nH]c1=O | 1.8
O=c1[nH]c(=O)n([C@H]2C[C@H](O)[C@@H](CO)O2)cc1F | 17.2
CCOC(=O)c1ccc(N2C(=O)CC(NC3CCN(C(=O)c4cccc(Cl)c4)CC3)C2=O)cc1 (stereo unspecified) | 2.1
O=C(c1cccc(-n2cnnn2)c1)N1CCOCC1 | -16.8
Cc1nc(CSc2nnc3scc(-c4ccc(Cl)cc4)n23)cs1 | 7.9
SMILES | E coli WT inh
O=S(=O)(c1ccc(F)cc1)N1CCC(N2CCN(c3ccccc3)CC2)CC1 | -22.5
CCOC(=O)CSC1=C(C#N)C(=O)NC2(CCCCC2)S1 | 4.7
CN(C)c1nc(Oc2ccc(N)cc2)nc(N(C)C)n1 | -6.3
Cc1cn([C@H]2C[C@H](N=[N+]=[N-])[C@@H](CO)O2)c(=O)[nH]c1=O | 71.8*
COc1ccccc1Nc1nc(N)nc(CN2CCc3ccccc3C2)n1 | -17.1
COc1cccc(C2C(C(N)=O)=C(C)Nc3nc(-c4ccccc4Cl)nn32)c1 (stereo unspecified) | -1.5
COc1cc2c(cc1OC)C(c1ccccc1O)N(C1CC(=O)N(c3ccccc3)C1=O)CC2 (stereo unspecified) | 11.1
Cc1ccc2nsnc2c1S(=O)(=O)N1CCN(Cc2ccc3c(c2)OCO3)CC1 | -3.1
CN(CC(=O)Nc1nccs1)S(=O)(=O)c1ccc(F)cc1 | 11.4
CCn1cc(C(=O)O)c(=O)c2cc(F)c(N3CCN(C(=O)Nc4ccccc4)CC3)cc21 | 62.9*
CCc1nnc(SCc2cn3c(C)cc(C)nc3n2)n1N | -4.9
COc1cc(OC)c(C2=NOC(C(=O)O)C2)cc1Cl (stereo unspecified) | -20.2
CCn1cc(C(=O)O)c(=O)c2cc(F)c(N3CCNCC3)cc21 | 75.6*
Cn1c(=O)c2c(ncn2CC(O)CNc2ccc(Br)cc2)n(C)c1=O (stereo unspecified) | -11.3
Cc1c(NC(=O)CCc2ccc(S(=O)(=O)N3CCOCC3)cc2)c(=O)n(-c2ccccc2)n1C | 6.1
CCCCCCC1/C(=N/O)CCC1C(=O)OC (stereo unspecified) | -5.0
COc1ccccc1N1CCN(CC(O)c2ccc3cc[nH]c3c2)CC1 (stereo unspecified) | -2.4
COc1ccc(Cl)c(N2CCN(CCCNC(=O)Nc3ccc(C)cc3)CC2)c1 | -0.7
CC(=O)c1cc(F)c(N2CCN(C(=O)Cc3ccccc3)CC2)cc1C | 0.2
COc1ccc(OC)c(NC(=O)C2C3CC4OC(=O)C2C4C3)c1 (stereo unspecified) | -8.8
